Assays:
Assay type in all cases: functional
[1] = tested on: Mycobacteroides abscessus; assay: Antimicrobial activity against Mycobacterium abscessus isolate MC724 at day 9 preincubated with 0.1 ug/ml erythromycin for 3 days by broth microdilution method
Method in brief: (§1)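 To test inducible resistance, cultures were preincubated for 3 days in clarithromycin or erythromycin, within 0.01–1 μg/ml. The period was set so cultures passed at least two generations, judged by turbidity increase. Clarithromycin MIC was then determined by CLSI-conforming broth microdilution and read on the stated day, from day 3 up to 14.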

[2] = tested on: Mycobacteroides abscessus; assay: Antimicrobial activity against Mycobacterium abscessus isolate MC879 at day 9 preincubated with 0.1 ug/ml for 3 days by broth microdilution method; method in brief: as §1
[3] = tested on: Mycobacteroides abscessus; assay: Antimicrobial activity against Mycobacterium abscessus isolate MC719 at day 3 preincubated with 0.1 ug/ml for 3 days by broth microdilution method
Method in brief: (§2)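 Clarithromycin MIC by broth microdilution following CLSI guidelines. Before testing, organisms were preincubated for 3 days in medium alone or in clarithromycin or erythromycin (0.01–1 μg/ml), long enough for at least two generations judged by turbidity increase. MICs were read on day 3 and again on extended incubation out to day 14.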

[4] = tested on: Mycobacteroides abscessus; assay: Antimicrobial activity against Mycobacterium abscessus isolate MC1448 at day 14 preincubated with 0.1 ug/ml for 3 days by broth microdilution method
Method in brief: (§3)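 Clarithromycin MIC by CLSI-conforming broth microdilution. Before testing, cultures were preincubated for 3 days, either in medium alone or in clarithromycin or erythromycin (tested range 0.01–1 μg/ml). Preincubation ran for at least two generations, judged by turbidity increase. Plates were read on day 3 and on extended incubation at days 5 to 14.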

[5] = tested on: Mycobacteroides abscessus; assay: Antimicrobial activity against Mycobacterium abscessus isolate MC958 at day 9 preincubated with 0.1 ug/ml erythromycin for 3 days by broth microdilution method
[6] = tested on: Mycobacteroides abscessus; assay: Antimicrobial activity against Mycobacterium abscessus isolate MC879 at day 7 by broth microdilution method; conditions: isolate MC879, 168 h
Method in brief: (§4)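 Clarithromycin MIC by broth microdilution following CLSI guidelines. Organisms were preincubated […], for 3 days before the assay. This allowed at least two generations, judged by the rise in turbidity. The MIC was read at the stated day, with incubation extended from day 3 to as long as 14 days.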

[7] = tested on: Mycobacteroides abscessus; assay: Antimicrobial activity against Mycobacterium abscessus isolate MC958 on day 4 by broth microdilution method; conditions: isolate MC958, 96 h
[8] = tested on: Mycobacteroides abscessus; assay: Antimicrobial activity against Mycobacterium abscessus isolate MC879 at day 5 preincubated with 0.1 ug/ml for 3 days by broth microdilution method; method in brief: as §1
[9] = tested on: Mycobacteroides abscessus; assay: Antimicrobial activity against Mycobacterium abscessus isolate MC1028 at day 9 preincubated with 0.1 ug/ml erythromycin for 3 days by broth microdilution method; method in brief: as §3
[10] = tested on: Mycobacteroides abscessus; assay: Antimicrobial activity against Mycobacterium abscessus isolate MC879 at day 5 by broth microdilution method; conditions: isolate MC879, 120 h; method in brief: as §4
[11] = tested on: Mycobacteroides abscessus; assay: Antimicrobial activity against Mycobacterium abscessus isolate MC879-2 at day 7 preincubated with 0.1 ug/ml erythromycin for 3 days by broth microdilution method
[12] = tested on: Mycobacteroides abscessus; assay: Antimicrobial activity against Mycobacterium abscessus isolate MAB30 at day 3 preincubated with 0.1 ug/ml for 3 days by broth microdilution method; method in brief: as §3
[13] = tested on: Mycobacteroides abscessus; assay: Antimicrobial activity against Mycobacterium abscessus isolate MAB30 at day 14 preincubated with 0.1 ug/ml erythromycin for 3 days by broth microdilution method; method in brief: as §3
[14] = tested on: Mycobacteroides abscessus; assay: Antimicrobial activity against Mycobacterium abscessus isolate MAB30 at day 14 by broth microdilution method; conditions: isolate MAB30, 336 h; method in brief: as §3
[15] = tested on: Mycolicibacterium smegmatis; assay: Antimicrobial activity against Mycobacterium smegmatis transformed with erm allele Mycobacterium abscessus isolate MC719 preincubated with 2 ug/ml erythromycin for 20 to 24 hrs by broth microdilution method
[16] = tested on: Mycobacteroides abscessus; assay: Antimicrobial activity against Mycobacterium abscessus isolate MC879-2 at day 14 preincubated with 0.1 ug/ml erythromycin for 3 days by broth microdilution method
[17] = tested on: Mycobacteroides abscessus; assay: Antimicrobial activity against Mycobacterium abscessus isolate MC719 at day 9 preincubated with 0.1 ug/ml for 3 days by broth microdilution method; method in brief: as §2
[18] = tested on: Mycobacteroides abscessus; assay: Antimicrobial activity against Mycobacterium abscessus isolate MAB30 at day 7 by broth microdilution method; conditions: isolate MAB30, 168 h; method in brief: as §3
[19] = tested on: Mycobacteroides abscessus; assay: Antimicrobial activity against Mycobacterium abscessus isolate MC1448 at day 9 preincubated with 0.1 ug/ml erythromycin for 3 days by broth microdilution method; method in brief: as §2
[20] = tested on: Mycobacteroides abscessus; assay: Antimicrobial activity against Mycobacterium abscessus isolate MC723 at day 3 preincubated with 0.1 ug/ml erythromycin for 3 days by broth microdilution method; method in brief: as §2
[21] = tested on: Mycobacteroides abscessus; assay: Antimicrobial activity against Mycobacterium abscessus isolate MC720 at day 7 preincubated with 0.1 ug/ml for 3 days by broth microdilution method; method in brief: as §2
[22] = tested on: Mycobacteroides abscessus; assay: Antimicrobial activity against Mycobacterium abscessus isolate MAB30 at day 3 preincubated with 0.1 ug/ml erythromycin for 3 days by broth microdilution method; method in brief: as §3
[23] = tested on: Mycobacteroides abscessus; assay: Antimicrobial activity against Mycobacterium abscessus isolate MC879 at day 7 preincubated with 0.1 ug/ml for 3 days by broth microdilution method; method in brief: as §1
[24] = tested on: Mycobacteroides abscessus; assay: Antimicrobial activity against Mycobacterium abscessus isolate MC719 at day 7 preincubated with 0.1 ug/ml erythromycin for 3 days by broth microdilution method; method in brief: as §2
[25] = tested on: Mycobacteroides abscessus; assay: Antimicrobial activity against Mycobacterium abscessus isolate MC723 at day 14 by broth microdilution method; conditions: isolate MC723, 336 h; method in brief: as §2
[26] = tested on: Mycolicibacterium smegmatis; assay: Antimicrobial activity against Mycobacterium smegmatis transformed with erm allele Mycobacterium abscessus isolate MC879 by broth microdilution method
[27] = tested on: Mycobacteroides abscessus; assay: Antimicrobial activity against Mycobacterium abscessus isolate MC723 at day 5 preincubated with 0.1 ug/ml for 3 days by broth microdilution method
Method in brief: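 Clinical M. abscessus isolates were preincubated for 3 days, either in medium alone or in clarithromycin or erythromycin at 0.01 to 1 μg/ml, allowing at least two generations of growth judged by turbidity. The clarithromycin MIC was then determined by CLSI-conforming broth microdilution, with plates read on day 3 and on extended incubation (days 5 to 14).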

[28] = tested on: Mycobacteroides abscessus; assay: Antimicrobial activity against Mycobacterium abscessus isolate MC879-2 at day 5 by broth microdilution method; conditions: isolate MC879-2, 120 h
[29] = tested on: Mycobacteroides abscessus; assay: Antimicrobial activity against Mycobacterium abscessus isolate MC724 at day 3 preincubated with 0.1 ug/ml erythromycin for 3 days by broth microdilution method; method in brief: as §1
[30] = tested on: Mycobacteroides abscessus; assay: Antimicrobial activity against Mycobacterium abscessus isolate MC1448 at day 7 by broth microdilution method; conditions: isolate MC1448, 168 h; method in brief: as §2
[31] = tested on: Mycobacteroides abscessus; assay: Antimicrobial activity against Mycobacterium abscessus isolate MC724 at day 14 preincubated with 0.1 ug/ml for 3 days by broth microdilution method; method in brief: as §2
[32] = tested on: Mycolicibacterium smegmatis; assay: Antimicrobial activity against Mycobacterium smegmatis transformed with erm allele Mycobacterium abscessus isolate MC1028 preincubated with 2 ug/ml erythromycin for 20 to 24 hrs by broth microdilution method
[33] = tested on: Mycobacteroides abscessus; assay: Antimicrobial activity against Mycobacterium abscessus isolate MC879 on day 14 by broth microdilution method; conditions: isolate MC879, 336 h
[34] = tested on: Mycobacteroides abscessus; assay: Antimicrobial activity against Mycobacterium abscessus isolate MC1082 at day 7 preincubated with 0.1 ug/ml for 3 days by broth microdilution method; method in brief: as §3
[35] = tested on: Mycobacteroides abscessus; assay: Antimicrobial activity against Mycobacterium abscessus isolate MC1448 at day 3 preincubated with 0.1 ug/ml erythromycin for 3 days by broth microdilution method; method in brief: as §2

Measured: MIC

CC[C@H]1OC(=O)[C@H](C)[C@@H](O[C@H]2C[C@@](C)(OC)[C@@H](O)[C@H](C)O2)[C@H](C)[C@@H](O[C@@H]2O[C@H](C)C[C@H](N(C)C)[C@H]2O)[C@](C)(OC)C[C@@H](C)C(=O)[C@H](C)[C@@H](O)[C@]1(C)O [CLARITHROMYCIN]
1 µg/mL: [10]
8 µg/mL: [6]
≤ 0.5 µg/mL: [3] | [9] | [12] | [13] | [14] | [18] | [20] | [22] | [29] | [32] | [34]
32 µg/mL: [33]
2 µg/mL: [26]
≤ 2 µg/mL: [7]
16 µg/mL: [15]
4 µg/mL: [8] | [27]
> 32 µg/mL: all other assays above

Reference: ChEMBL document CHEMBL1649139, “A novel gene, erm(41), confers inducible macrolide resistance to clinical isolates of Mycobacterium abscessus but is absent from Mycobacterium chelonae” (2009)
